In ChEMBL document CHEMBL4219023, “Synthesis and biological activity of novel tert-amylphenoxyalkyl (homo)piperidine derivatives as histamine H3R ligands” (Bioorg Med Chem, 2017):
Activity calls are given as the source filed them. The calls are words filed in the database; no cut-off is given here.

Legend:
Histamine H3 receptor [1] = target: T1, Histamine H3 receptor (Homo sapiens, UniProt Q9Y5N1); assay: Displacement of [125I]Iodoproxyfan from recombinant human histamine H3 receptor expressed in CHOK1 cell membranes after 90 mins
In short: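 Membranes of CHO-K1 cells expressing hH3R were incubated 90 min at 25 °C, shaken at 250 rpm, with [125I]iodoproxyfan (16–50 pM) and test compound. Nonspecific binding was defined with 1 μM imetit. Separation by filtration on PEI-treated GF/B filters. Ki obtained from IC50 by Cheng-Prusoff.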

[2] = Lipophilicity of compound by RP-TLC analysis; type: physicochemical; conditions: methanol:acetic acid:water
In short: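 Reversed-phase TLC on RP-18 plates with methanol:acetic acid:water mobile phase (acid constant at 10%, methanol 85–55% in 5% steps). Spots visualised with iodine. RM values were derived from Rf and extrapolated to zero methanol to give RM0.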

Mus musculus [3] = assay: Anticonvulsant activity in CF-1 albino mouse assessed as protection against maximal electroshock-induced seizures at 30 mg/kg, ip after 4 hrs; type: functional, organism-based
In short: (§1)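 Male CF-1 albino mice received compound i.p. as a suspension in 0.5% methylcellulose (30, 100 or 300 mg/kg). Maximal electroshock seizure test read 0.5 h and 4 h after dosing. Result given as animals protected/animals tested.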

Mus musculus [4] = assay: Anticonvulsant activity in CF-1 albino mouse assessed as protection against maximal electroshock-induced seizures at 100 mg/kg, ip after 4 hrs; type: functional, organism-based; in short: as §1
Mus musculus [5] = assay: Neurotoxicity in CF-1 albino mouse at 30 mg/kg, ip after 4 hrs by rotarod test; type: toxicity, organism-based; conditions: in vivo
In short: (§2)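 Male CF-1 mice were dosed i.p. with compound suspended in 0.5% methylcellulose (30, 100 or 300 mg/kg). Neurotoxicity was scored by rotarod 0.5 h and 4 h after dosing, as animals showing toxicity/animals tested. Type of toxicity was noted, e.g. inability to grasp the rod, tremors, death.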

Mus musculus [6] = assay: Neurotoxicity in CF-1 albino mouse at 30 mg/kg, ip after 0.5 hrs by rotarod test; type: toxicity, organism-based; conditions: in vivo; in short: as §2
Mus musculus [7] = assay: Anticonvulsant activity in CF-1 albino mouse assessed as protection against subcutaneous pentetrazole-induced seizures at 300 mg/kg, ip after 0.5 hrs; type: functional, organism-based
Mus musculus [8] = assay: Anticonvulsant activity in CF-1 albino mouse assessed as protection against subcutaneous pentetrazole-induced seizures at 100 mg/kg, ip after 0.5 hrs; type: functional, organism-based
Mus musculus [9] = assay: Anticonvulsant activity in CF-1 albino mouse assessed as protection against maximal electroshock-induced seizures at 30 mg/kg, ip after 0.5 hrs; type: functional, organism-based; in short: as §1
Mus musculus [10] = assay: Anticonvulsant activity in CF-1 albino mouse assessed as protection against subcutaneous pentetrazole-induced seizures at 300 mg/kg, ip after 4 hrs; type: functional, organism-based
Mus musculus [11] = assay: Anticonvulsant activity in CF-1 albino mouse assessed as protection against maximal electroshock-induced seizures at 300 mg/kg, ip after 0.5 hrs; type: functional, organism-based; in short: as §1
Rattus norvegicus = assay: Anticonvulsant activity in albino Sprague-Dawley rat assessed as protection against maximal electroshock-induced seizures at 30 mg/kg, po after 0.5 to 4 hrs; type: functional, organism-based
In short: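 Male Sprague-Dawley rats, four per group, were given compound orally at a fixed 30 mg/kg in 0.5% methylcellulose suspension. Maximal electroshock test was read at 0.5 h and 4 h.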

Mus musculus [12] = assay: Neurotoxicity in CF-1 albino mouse at 100 mg/kg, ip after 4 hrs by rotarod test; type: toxicity, organism-based; conditions: in vivo; in short: as §2
Mus musculus [13] = assay: Anticonvulsant activity in CF-1 albino mouse assessed as protection against subcutaneous pentetrazole-induced seizures at 100 mg/kg, ip after 4 hrs; type: functional, organism-based
Mus musculus [14] = assay: Anticonvulsant activity in CF-1 albino mouse assessed as protection against subcutaneous pentetrazole-induced seizures at 30 mg/kg, ip after 0.5 hrs; type: functional, organism-based
Mus musculus [15] = assay: Anticonvulsant activity in CF-1 albino mouse assessed as protection against subcutaneous pentetrazole-induced seizures at 30 mg/kg, ip after 4 hrs; type: functional, organism-based
Mus musculus [16] = assay: Neurotoxicity in CF-1 albino mouse assessed as unable to grasp at 100 mg/kg, ip after 0.5 hrs by rotarod test; type: toxicity, organism-based; conditions: in vivo
In short: (§3)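 Anticonvulsant Screening Program (NINDS) Phase 1 neurotoxicity screen in male albino CF-1 mice. Compounds were given i.p. as suspensions in 0.5% methylcellulose at 30, 100 and/or 300 mg/kg, and animals were observed 0.5 h and 4 h after dosing. The rotarod test was scored as number of animals showing toxicity over number tested, with the kind of toxicity recorded: inability to grasp rotorod, death, diarrhea, continuous seizure activity, loss of righting reflex, myoclonic jerks or tremors.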

Mus musculus [17] = assay: Anticonvulsant activity in CF-1 albino mouse assessed as protection against maximal electroshock-induced seizures at 100 mg/kg, ip after 0.5 hrs; type: functional, organism-based; in short: as §1
Histamine H3 receptor [18] = target: T1, Histamine H3 receptor; assay: Displacement of [3H]Nalpha-Methylhistamine from recombinant human histamine H3 receptor expressed in HEK293 cell membranes after 90 mins by liquid scintillation counting analysis
Mus musculus [19] = assay: Neurotoxicity in CF-1 albino mouse assessed as death at 300 mg/kg, ip after 0.5 hrs by rotarod test; type: toxicity, organism-based; conditions: in vivo; in short: as §3
IMR-32 = assay: Cytotoxicity against human IMR32 cells assessed as reduction in cell viability after 48 hrs by EZ4U Non-radioactive cell proliferation assay; type: cell-based; conditions: IMR-32, 48 h
In short: (§4)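 IMR-32 cells (2×10^4/well) or HEK-293 cells (1.5×10^4/well) in DMEM with 10% FBS were preincubated 24 h at 37 °C, 5% CO2. Compounds from 25 mM DMSO stocks were added at final 0.01–250 μM, with DMSO ≤1%. After 48 h, EZ4U label was added for 5 h and absorbance read at 492 nm.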

Mus musculus [20] = assay: Neurotoxicity in CF-1 albino mouse assessed as death at 300 mg/kg, ip after 0.5 hrs by rotarod test; conditions: in vivo
[21] = Safety index, ratio of compound IC50 to doxorubicin IC50 for HEK293 cells after 48 hrs by EZ4U non-radioactive cell proliferation assay; type: ADME, cell-based; conditions: human, read-out: Ratio IC50
HEK293 = assay: Cytotoxicity against HEK293 cells assessed as reduction in cell viability after 48 hrs by EZ4U Non-radioactive cell proliferation assay; type: cell-based; conditions: Homo sapiens, HEK293, 48 h; in short: as §4
Histamine H3 receptor [22] = target: T1, Histamine H3 receptor; assay: Antagonist activity at recombinant human histamine H3 receptor expressed in HEK293 cells assessed as inhibition of forskolin-stimulated intracellular cAMP accumulation after 30 mins by TR-FRET TR-FRET assay; type: functional, cell-based
In short: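 TR-FRET cAMP immunoassay in HEK293 cells stably expressing hH3R, 300 cells/well. (R)-α-methylhistamine (15 nM), forskolin (10 μM) and antagonist (0.1 nM–10 μM) added together. Stimulation 30 min at room temperature, then Eu-cAMP tracer and ULight anti-cAMP antibody added for 1 h. Mean of three experiments, each in triplicate.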

[23] = Safety index, ratio of compound IC50 to doxorubicin IC50 for human IMR32 cells after 48 hrs by EZ4U Non-radioactive cell proliferation assay; type: ADME, cell-based; conditions: IMR-32 cells, read-out: Ratio IC50
CYP3A4 = CYP3A4 (Homo sapiens, UniProt P08684); assay: Activation of recombinant human CYP3A4 using Luciferin-BE as substrate at 25 uM in presence of NADPH by P450-Glo luminescence assay relative to control; type: ADME; conditions: recombinant human CYP3A4, probe Luciferin-PPXE, in the assay text read “Luciferin-PPXE” for “Luciferin-BE”, read-out: Activity
In short: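 Recombinant human CYP3A4 P450-Glo luminescence assay: enzyme converts luciferin substrate to D-luciferin, then firefly luciferase is added and light output read as a measure of CYP3A4 activity. Final ligand concentrations 0.025–25 μM.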

Mus musculus [24] = assay: Anticonvulsant activity in CF-1 albino mouse assessed as protection against maximal electroshock-induced seizures at 300 mg/kg, ip after 4 hrs; type: functional, organism-based; in short: as §1
Mus musculus [25] = assay: Neurotoxicity in CF-1 albino mouse assessed as death at 100 mg/kg, ip after 4 hrs by rotarod test; type: toxicity, organism-based; conditions: in vivo; in short: as §3

T1 sequence (Q9Y5N1 whole entry): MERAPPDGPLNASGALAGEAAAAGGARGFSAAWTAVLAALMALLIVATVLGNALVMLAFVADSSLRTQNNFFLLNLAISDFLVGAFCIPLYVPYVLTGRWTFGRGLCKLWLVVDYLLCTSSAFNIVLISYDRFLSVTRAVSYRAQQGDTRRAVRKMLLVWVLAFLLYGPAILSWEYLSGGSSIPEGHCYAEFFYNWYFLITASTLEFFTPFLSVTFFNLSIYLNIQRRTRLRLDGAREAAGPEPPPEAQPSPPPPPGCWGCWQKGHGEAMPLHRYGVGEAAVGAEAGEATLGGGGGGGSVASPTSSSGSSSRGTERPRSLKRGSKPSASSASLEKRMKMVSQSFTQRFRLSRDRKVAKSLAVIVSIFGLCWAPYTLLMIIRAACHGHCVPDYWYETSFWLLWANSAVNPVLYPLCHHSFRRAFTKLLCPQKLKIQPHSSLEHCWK
CYP3A4, sequence (P08684 whole entry): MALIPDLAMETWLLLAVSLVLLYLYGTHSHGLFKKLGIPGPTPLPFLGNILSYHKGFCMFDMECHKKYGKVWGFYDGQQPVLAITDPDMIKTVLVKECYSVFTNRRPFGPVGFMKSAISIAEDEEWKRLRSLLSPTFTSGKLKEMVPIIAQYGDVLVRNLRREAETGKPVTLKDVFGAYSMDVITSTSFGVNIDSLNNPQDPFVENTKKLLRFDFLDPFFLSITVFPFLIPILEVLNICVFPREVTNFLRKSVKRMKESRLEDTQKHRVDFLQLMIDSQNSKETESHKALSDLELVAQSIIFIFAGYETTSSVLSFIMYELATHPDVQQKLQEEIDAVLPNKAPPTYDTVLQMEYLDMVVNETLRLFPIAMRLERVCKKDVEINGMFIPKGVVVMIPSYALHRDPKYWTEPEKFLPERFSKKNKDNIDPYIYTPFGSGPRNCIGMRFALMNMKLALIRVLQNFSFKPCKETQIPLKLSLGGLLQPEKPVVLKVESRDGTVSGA

SMILES	Ki (Histamine H3 receptor [1])	Rm [2]	Activity (Mus musculus [3])	Activity (Mus musculus [4])	Activity (Mus musculus [5])	Activity (Mus musculus [8])	Activity (Mus musculus [9])	Activity (Mus musculus [13])	Activity (Mus musculus [14])	Activity (Mus musculus [15])	Activity (Mus musculus [17])	further results
CCC(C)(C)c1ccc(OCCCCCCCN2CCCCCC2)cc1.O=C(O)C(=O)O	128 nM	2.926	–	–	–	–	–	–	–	–	–	–
CCC(C)(C)c1ccc(OCCCCCCCCN2CCCC(C)C2)cc1.O=C(O)C(=O)O (centres undefined)	121 nM	3.562	inactive	Active	Non-Toxic	inactive	inactive	inactive	inactive	inactive	–	Activity (Mus musculus [6]): Non-Toxic; Activity (Mus musculus [7]): inactive; Activity (Mus musculus [10]): inactive; Activity (Mus musculus [11]): Active; Activity (Rattus norvegicus): inactive; Activity (Mus musculus [12]): Non-Toxic
CCC(C)(C)c1ccc(OCCCCN2CCCCC2)cc1.O=C(O)C(=O)O	–	1.883	inactive	–	Non-Toxic	inactive	Active	inactive	inactive	inactive	Active	Activity (Mus musculus [16]): Toxic; Ki (Histamine H3 receptor [18]): 140 nM; Activity (Rattus norvegicus): inactive; Activity (Mus musculus [12]): Non-Toxic; Activity (Mus musculus [19]): Toxic
COc1cccc2c1C(=O)c1c(O)c3c(c(O)c1C2=O)C[C@@](O)(C(=O)CO)C[C@@H]3O[C@H]1C[C@H](N)[C@H](O)[C@H](C)O1 [DOXORUBICIN]	–	–	–	–	–	–	–	–	–	–	–	IC50 (IMR-32): 5.1 nM
CCC(C)(C)c1ccc(OCCCCCCCCN2CCCCCC2)cc1.O=C(O)C(=O)O	182 nM	3.384	–	–	–	–	–	–	–	–	–	–
CCC(C)(C)c1ccc(OCCCCCCN2CCC(C)CC2)cc1.O=C(O)C(=O)O	60.5 nM	–	Active	Active	Non-Toxic	inactive	Active	inactive	inactive	inactive	Active	Activity (Mus musculus [11]): Active; Activity (Mus musculus [20]): Toxic
CCC(C)(C)c1ccc(OCCCCCN2CCCCC2)cc1.O=C(O)C(=O)O	8.8 nM	2.172	inactive	inactive	Non-Toxic	inactive	inactive	inactive	inactive	inactive	–	selectivity ratio at 48 h [21]: 50 to 90; IC50 (HEK293): 41200 nM; EC50 (Histamine H3 receptor [22]): 157 nM; selectivity ratio at 48 h [23]: > 1000; Activity (Mus musculus [12]): Non-Toxic; IC50 (IMR-32): 72700 nM; activity at 25 µM (CYP3A4): 21%
CCC(C)(C)c1ccc(OCCCCCCCN2CCCC(C)C2)cc1.O=C(O)C(=O)O (centres undefined)	36.6 nM	2.983	inactive	Active	Non-Toxic	inactive	inactive	inactive	inactive	inactive	–	Activity (Mus musculus [24]): inactive; Activity (Mus musculus [7]): inactive; Activity (Mus musculus [11]): Active
CCC(C)(C)c1ccc(OCCCCCCCCN2CCCCC2)cc1.O=C(O)C(=O)O	326 nM	3.075	–	–	–	–	–	–	–	–	–	–
CCC(C)(C)c1ccc(OCCCCCN2CCC(C)CC2)cc1	23.4 nM	–	–	–	–	–	–	–	–	–	–	selectivity ratio at 48 h [21]: 50 to 90; IC50 (HEK293): 37100 nM; selectivity ratio at 48 h [23]: > 1000; IC50 (IMR-32): 27900 nM; activity at 25 µM (CYP3A4): 325%
CCC(C)(C)c1ccc(OCCCCN2CCCC(C)C2)cc1.O=C(O)C(=O)O (centres undefined)	–	2.294	inactive	Active	Non-Toxic	–	Active	inactive	inactive	inactive	Active	Activity (Mus musculus [16]): Toxic; Activity (Mus musculus [25]): Toxic; Ki (Histamine H3 receptor [18]): 46 nM; Activity (Rattus norvegicus): inactive; Activity (Mus musculus [19]): Toxic
CCC(C)(C)c1ccc(OCCCCCN2CCCC(C)C2)cc1.O=C(O)C(=O)O (centres undefined)	13.6 nM	2.342	inactive	Active	Non-Toxic	inactive	inactive	inactive	inactive	inactive	–	selectivity ratio at 48 h [21]: 50 to 90; IC50 (HEK293): 25100 nM; EC50 (Histamine H3 receptor [22]): 164 nM; selectivity ratio at 48 h [23]: > 1000; IC50 (IMR-32): 30900 nM; activity at 25 µM (CYP3A4): 52%
CCC(C)(C)c1ccc(OCCCCCCN2CCCCC2)cc1.O=C(O)C(=O)O	46.5 nM	2.456	inactive	Active	Non-Toxic	inactive	inactive	inactive	inactive	inactive	Active	Activity (Mus musculus [16]): Toxic; Activity (Mus musculus [12]): Non-Toxic; Activity (Mus musculus [20]): Toxic
CCC(C)(C)c1ccc(OCCCCCCCN2CCC(C)CC2)cc1.O=C(O)C(=O)O	64.4 nM	–	inactive	Active	Non-Toxic	inactive	inactive	inactive	inactive	inactive	Active	–
